{"source": "ChEMBL document CHEMBL1131140", "about": "“Synthesis and antimalarial activities of fluoroalkyl derivatives of dihydroartemisinin” (J Med Chem, 1998)", "tested_on": "Plasmodium falciparum", "experiment": "In vitro antimalarial activity for Plasmodium falciparum W-2", "format": "functional, organism-based", "summary_of_the_method": "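P. falciparum W-2 cultured in A+ human erythrocytes, RPMI with 10% A+ human serum, 25 mM HEPES, 25 mM NaHCO3, 37 °C, 10% O2/6% CO2/84% N2. Assay at 0.5% parasitemia, 1.5% hematocrit; 2-fold dilutions (methanol stocks), final 1.6–200 nM in triplicate; [3H]hypoxanthine uptake over 42 h; IC50 by nonlinear regression of log dose–response; mean of ≥3 experiments.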", "note": "pIC50: −log10 of the molar value."}
{"smiles": "C[C@@H]1CC[C@H]2[C@@H](C)C(OCC(F)(F)C(F)(F)C(F)(F)F)O[C@@H]3OC4(C)CC[C@@H]1[C@]32OO4", "note": "(single isomer, unassigned)", "values": [{"measurement": "pIC50", "value": 7.44}]}
{"smiles": "C[C@@H]1CC[C@H]2[C@@H](C)C(OC(C(F)(F)F)C(F)(F)F)O[C@@H]3OC4(C)CC[C@@H]1[C@]32OO4", "note": "(single isomer, unassigned)", "values": [{"measurement": "pIC50", "value": 7.47}]}
{"smiles": "C[C@@H]1CC[C@H]2[C@@H](C)[C@](O)(C(F)(F)F)O[C@@H]3OC4(C)CC[C@@H]1[C@]32OO4", "note": "(single isomer, unassigned)", "values": [{"measurement": "pIC50", "value": 8.59}]}
{"smiles": "CCOC(=O)C(OC1O[C@@H]2OC3(C)CC[C@H]4[C@H](C)CC[C@@H]([C@H]1C)[C@@]24OO3)C(F)(F)F", "note": "(single isomer, unassigned)", "values": [{"measurement": "pIC50", "value": 7.21}]}
{"smiles": "C[C@@H]1CC[C@H]2[C@@H](C)C(OCC(F)(F)C(F)C(F)(F)F)O[C@@H]3OC4(C)CC[C@@H]1[C@]32OO4", "note": "(single isomer, unassigned)", "values": [{"measurement": "pIC50", "value": 7.47}]}
{"smiles": "C[C@@H]1CC[C@H]2[C@@H](C)C(OC(c3ccccc3)(C(F)(F)F)C(F)(F)F)O[C@@H]3OC4(C)CC[C@@H]1[C@]32OO4", "note": "(single isomer, unassigned)", "values": [{"measurement": "pIC50", "value": 7.42}]}
{"smiles": "COC1O[C@@H]2OC3(C)CC[C@H]4[C@H](C)CC[C@@H]([C@H]1C)[C@@]24OO3", "note": "(single isomer, unassigned)", "values": [{"measurement": "pIC50", "value": 8.12}]}
{"smiles": "CO[C@H]1O[C@@H]2O[C@@]3(C)CC[C@H]4[C@H](C)CC[C@@H]([C@H]1C)[C@@]24OO3", "note": "[ARTEMETHER]", "values": [{"measurement": "pIC50", "value": 8.27}]}
{"smiles": "CC(OC1O[C@@H]2OC3(C)CC[C@H]4[C@H](C)CC[C@@H]([C@H]1C)[C@@]24OO3)C(F)(F)F", "note": "(single isomer, unassigned)", "values": [{"measurement": "pIC50", "value": 7.46}]}
{"smiles": "C[C@@H]1CC[C@H]2[C@@H](C)C(OC(c3ccccc3)C(F)(F)F)O[C@@H]3OC4(C)CC[C@@H]1[C@]32OO4", "note": "(single isomer, unassigned)", "values": [{"measurement": "pIC50", "value": 7.18}]}
{"smiles": "C[C@H]1C(OCC(F)(F)F)O[C@@H]2OC3(C)CC[C@H]4[C@H](C)CCC1[C@@]24OO3", "note": "(single isomer, unassigned)", "values": [{"measurement": "pIC50", "value": 7.51}]}
{"smiles": "C[C@@H]1CC[C@H]2[C@@H](C)C(OCC(F)(F)C(F)(F)F)O[C@@H]3OC4(C)CC[C@@H]1[C@]32OO4", "note": "(single isomer, unassigned)", "values": [{"measurement": "pIC50", "value": 7.57}]}
